Experimental data gathered from unrelated publications.
Compare with care: the assays were run in different laboratories.
CDK4 with cyclin D1: Cyclin-dependent kinase 4, with cyclin D1 (CDK4, Homo sapiens, UniProt P11802)
AMY2: Pancreatic alpha-amylase (AMY2, Sus scrofa, UniProt P00690)
CHRM2: Muscarinic acetylcholine receptor M2 (CHRM2, Homo sapiens, UniProt P08172)
SLC22A8: Organic anion transporter 3 (SLC22A8, Homo sapiens, UniProt Q8TCC7)
CDK4 with cyclin D3: Cyclin-dependent kinase 4, with cyclin D3 (CDK4, Homo sapiens, UniProt P11802)

Compound | target | assay | system | conditions | IC50
O=C(/C=C/c1ccc(O)c(O)c1)O[C@H](Cc1ccc(O)c(O)c1)C(=O)O | Pancreatic triacylglycerol lipase (PNLIP, Sus scrofa, UniProt P00591) | enzyme activity, inhibitor, absorbance |  | pH 8 | 137000 nM
CN(C)C(=O)c1cc2cnc(Nc3cncc(-c4cccc5c(=O)cc(N6CCOCC6)oc45)c3)nc2n1C1CCCC1 | CDK4 with cyclin D1 | enzyme activity, inhibitor, radiometric |  |  | 54 nM
O=c1c(O)c(-c2ccc(O)cc2)oc2c(Br)c(O)c(Br)c(O)c12 | AMY2 | enzyme activity, inhibitor |  |  | 3710 nM
CN(C)C(=O)c1cc2cnc(Nc3ccc(-c4cccc5c(=O)cc(N6CCOCC6)oc45)cc3)nc2n1C1CCCC1 | CDK4 with cyclin D1 | enzyme activity, inhibitor, radiometric |  |  | 226 nM
O=C(CCNC(=O)CNC(=O)CC(c1ccccc1)(c1ccccc1)c1ccccc1)NC[C@@H]1CCCN(Cc2ccc(F)nc2)C1 | CHRM2 | ligand displacement, radioligand |  | cell membranes | > 30000 nM
C[C@H]1CN(C(=O)CC#N)[C@]12CCN(c1ncnc3[nH]ccc13)C2 | SLC22A8 | transporter uptake, inhibitor |  |  | 6380 nM
O=c1cc(-c2ccc(O)c(O)c2)oc2cc(O)cc(O)c12 | AMY2 | enzyme activity, inhibitor |  |  | 2180 nM
CN(C)C(=O)c1cc2cnc(Nc3cccc4c(=O)cc(N5CCOCC5)oc34)nc2n1C1CCCC1 | CDK4 with cyclin D1 | enzyme activity, inhibitor, radiometric |  |  | > 10000 nM
CNS(=O)(=O)c1ccc(Nc2ncc(C(F)(F)F)c(N3CCCC(C)(O)C3)n2)c(C)c1 (stereo not shown) | CDK4 with cyclin D3 | enzyme activity, inhibitor, radiometric |  |  | 710 nM
CN(C)C(=O)c1cc2cnc(Nc3ccc(-c4cccc5c(=O)cc(N6CCNCC6)oc45)cc3)nc2n1C1CCCC1 | CDK4 with cyclin D1 | enzyme activity, inhibitor, radiometric |  |  | 290 nM
CC(C)NC(=O)COc1cccc(-c2nc(Nc3ccc4[nH]ncc4c3)c3ccccc3n2)c1 | SLC22A8 | transporter uptake, inhibitor, radiometric | HEK293 |  | > 1000 nM
CNS(=O)(=O)c1ccc(Nc2ncc(C(F)(F)F)c([C@H]3CC[C@](C)(O)CC3)n2)c(C)c1 | CDK4 with cyclin D3 | enzyme activity, inhibitor, radiometric |  |  | 247 nM
NC/C(=C\F)COc1cccc(Cn2c(=S)[nH]c(=O)c3[nH]cnc32)c1 | Voltage-dependent L-type calcium channel subunit alpha-1C (CACNA1C, Homo sapiens, UniProt Q13936) | ion current, inhibitor |  |  | > 100000 nM
O=C(CCNC(=O)CNC(=O)CC(c1ccccc1)(c1ccccc1)c1ccccc1)NC[C@H]1CCCN(Cc2ccc(F)cc2)C1 | CHRM2 | ligand displacement, radioligand |  | cell membranes | 13700 nM
CN1CCC(CNc2ccc3ncc(-c4cccc(OC(F)(F)F)c4)n3n2)CC1 | CHRM2 | cAMP, antagonist |  |  | 5140 nM
COc1ccc(-c2oc3cc(Nc4ncc5cc(C(=O)N(C)C)n(C6CCCC6)c5n4)ccc3c(=O)c2F)cc1 | CDK4 with cyclin D1 | enzyme activity, inhibitor, radiometric |  |  | 1070 nM
Cc1cc(O)c(-c2ccc([C@@H](C)CN(C)C)cc2)c2c1[nH]c(=O)c1sccc12 | CDK4 with cyclin D1 | enzyme activity, inhibitor |  |  | > 1000 nM
CN1CCN(c2cc(=O)c3ccc(Nc4ncc5cc(C(=O)N(C)C)n(C6CCCC6)c5n4)cc3o2)CC1 | CDK4 with cyclin D1 | enzyme activity, inhibitor, radiometric |  |  | 8 nM
Cc1cc(S(=O)(=O)NCCO[C@H]2CC[C@H](CN3CCC(c4ccn5c(N6CCC(=O)NC6=O)cnc5c4)CC3)CC2)ccc1Nc1ncc2cc(Cl)c(=O)n(C3CCCC3)c2n1 | CDK4 with cyclin D3 | enzyme activity, inhibitor, radiometric |  |  | 26 nM
